Measured values as given in ChEMBL document CHEMBL3351244, “Structure based design of novel 6,5 heterobicyclic mitogen-activated protein kinase kinase (MEK) inhibitors leading to the discovery of imidazo[1,5-a] pyrazine G-479” (Bioorg Med Chem Lett, 2014).
In brackets after ≈: the same amount, converted by molar mass.

Key:
[1] = Antiproliferative activity against human HCT116 cells assessed as inhibition of cell proliferation after 72 hrs; assay type: functional, cell-based; conditions: HCT-116, 72 h
How it was run: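 Cell proliferation measured after 72 h exposure in HCT116 and A375 cells; IC₅₀ reported.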

[2] = Lipophilicity, logD of the compound at pH 7.4; assay type: physicochemical; conditions: buffer
[3] = Hepatic clearance in human liver microsomes; assay type: ADME
How it was run: (§1)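 Compounds incubated with liver microsomes from human, rat, mouse, dog and cynomolgus monkey to assess comparative metabolic stability; clearance expressed in mL/min/kg, with stable/moderate/labile designations assigned by set ranges.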

[4] = Hepatic clearance in rat liver microsomes; assay type: ADME; how it was run: as §1
[5] = Hepatic clearance in mouse liver microsomes; assay type: ADME; how it was run: as §1
[6] = Total clearance in rat at 1 mg/kg, iv or 5 mg/kg, po; assay type: ADME, organism-based; conditions: in vivo
Rattus norvegicus [7] = experiment: Dose normalized AUC in rat at 5 mg/kg, po; assay type: ADME, organism-based; parameters: dose 5 mg/kg, route oral; conditions: in vivo
[8] = Oral bioavailability in rat at 5 mg/kg; assay type: ADME, organism-based; conditions: in vivo
[9] = biological target: Voltage-gated inwardly rectifying potassium channel KCNH2 (Homo sapiens, UniProt Q12809); experiment: Inhibition of human ERG by patch clamp assay
Sequence of Voltage-gated inwardly rectifying potassium channel KCNH2 (Q12809 whole entry): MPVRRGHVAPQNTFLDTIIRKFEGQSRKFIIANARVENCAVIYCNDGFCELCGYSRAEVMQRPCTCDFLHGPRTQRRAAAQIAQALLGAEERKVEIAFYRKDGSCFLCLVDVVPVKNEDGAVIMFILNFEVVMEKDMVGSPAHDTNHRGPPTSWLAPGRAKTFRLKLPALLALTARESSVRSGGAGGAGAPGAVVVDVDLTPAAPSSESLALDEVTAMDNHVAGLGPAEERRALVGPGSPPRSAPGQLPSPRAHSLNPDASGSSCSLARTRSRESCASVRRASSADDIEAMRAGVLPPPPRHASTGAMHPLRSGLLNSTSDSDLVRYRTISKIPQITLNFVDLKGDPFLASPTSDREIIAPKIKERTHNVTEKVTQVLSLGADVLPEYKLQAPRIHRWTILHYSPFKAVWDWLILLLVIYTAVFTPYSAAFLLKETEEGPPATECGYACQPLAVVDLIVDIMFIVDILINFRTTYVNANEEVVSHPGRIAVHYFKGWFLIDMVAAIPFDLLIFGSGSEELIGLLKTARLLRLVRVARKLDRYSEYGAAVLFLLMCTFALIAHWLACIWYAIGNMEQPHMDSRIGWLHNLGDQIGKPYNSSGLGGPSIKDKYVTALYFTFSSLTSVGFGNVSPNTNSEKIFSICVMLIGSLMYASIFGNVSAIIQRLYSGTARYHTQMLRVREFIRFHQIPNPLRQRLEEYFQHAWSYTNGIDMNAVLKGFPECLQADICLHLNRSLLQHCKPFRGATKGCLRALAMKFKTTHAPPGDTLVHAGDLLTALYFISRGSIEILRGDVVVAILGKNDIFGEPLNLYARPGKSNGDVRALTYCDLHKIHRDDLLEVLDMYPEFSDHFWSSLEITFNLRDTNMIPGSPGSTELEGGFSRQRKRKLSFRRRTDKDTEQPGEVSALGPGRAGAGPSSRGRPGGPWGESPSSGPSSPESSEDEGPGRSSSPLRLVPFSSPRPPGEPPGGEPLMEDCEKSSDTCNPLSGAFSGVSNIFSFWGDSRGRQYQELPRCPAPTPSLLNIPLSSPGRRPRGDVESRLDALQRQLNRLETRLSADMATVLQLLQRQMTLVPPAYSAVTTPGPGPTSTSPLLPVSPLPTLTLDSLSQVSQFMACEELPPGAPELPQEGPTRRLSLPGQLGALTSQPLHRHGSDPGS

[10] = Dissociation constant, pKa of the compound by Sirius based assay; assay type: physicochemical
[11] = Thermodynamic solubility of the compound at pH 6.5; assay type: physicochemical; conditions: buffer, read-out: Therm_solubility
Rattus norvegicus [12] = experiment: Free clearance in rat at 1 mg/kg, iv or 5 mg/kg, po; assay type: ADME, organism-based; conditions: in vivo
[13] = (§2) Permeability from apical to basolateral side in MDCK cells; assay type: ADME, cell-based, Canis lupus familiaris; conditions: dog, read-out: permeability
[14] = (§3) Permeability from basolateral to apical side in MDCK cells; assay type: ADME, cell-based, Canis lupus familiaris; conditions: dog, read-out: permeability
[15] = (§4) Efflux ratio in MDCK cells; assay type: ADME, cell-based, Canis lupus familiaris; conditions: dog
How it was run: (§5)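 Efflux ratio derived as B–A permeability divided by A–B permeability across MDCK cell monolayers. Apparent permeabilities were measured in both directions and expressed in 10^-6 cm/s.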

[16] = Protein binding in human plasma; assay type: ADME, cell-free; conditions: read-out: PPB (converted)
[17] = Protein binding in rat plasma; assay type: ADME, cell-free; conditions: read-out: PPB (converted)
[18] = Protein binding in mouse plasma; assay type: ADME, cell-free; conditions: read-out: PPB (converted)
A-375 = experiment: cells; conditions: Homo sapiens, A-375, 72 h
Cytochrome P450 2C9 = Cytochrome P450 2C9 (Homo sapiens, UniProt P11712); experiment: Inhibition of CYP2C9 (unknown origin); assay type: ADME
Sequence of Cytochrome P450 2C9 (P11712 whole entry): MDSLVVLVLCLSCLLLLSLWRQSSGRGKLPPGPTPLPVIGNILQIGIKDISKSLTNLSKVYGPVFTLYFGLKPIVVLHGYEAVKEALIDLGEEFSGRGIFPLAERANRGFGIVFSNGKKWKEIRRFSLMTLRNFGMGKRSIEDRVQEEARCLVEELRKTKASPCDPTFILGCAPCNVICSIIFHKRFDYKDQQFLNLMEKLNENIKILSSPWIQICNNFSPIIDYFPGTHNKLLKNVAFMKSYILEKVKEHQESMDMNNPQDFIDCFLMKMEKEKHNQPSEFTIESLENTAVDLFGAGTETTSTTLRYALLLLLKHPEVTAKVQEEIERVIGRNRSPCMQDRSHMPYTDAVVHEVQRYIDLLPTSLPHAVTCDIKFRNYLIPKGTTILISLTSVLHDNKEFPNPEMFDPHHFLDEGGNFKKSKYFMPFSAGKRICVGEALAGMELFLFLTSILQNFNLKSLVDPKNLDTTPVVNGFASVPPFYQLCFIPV

Cytochrome P450 2C19 = Cytochrome P450 2C19 (Homo sapiens, UniProt P33261); experiment: Inhibition of CYP2C19 (unknown origin); assay type: ADME
Sequence of Cytochrome P450 2C19 (P33261 whole entry): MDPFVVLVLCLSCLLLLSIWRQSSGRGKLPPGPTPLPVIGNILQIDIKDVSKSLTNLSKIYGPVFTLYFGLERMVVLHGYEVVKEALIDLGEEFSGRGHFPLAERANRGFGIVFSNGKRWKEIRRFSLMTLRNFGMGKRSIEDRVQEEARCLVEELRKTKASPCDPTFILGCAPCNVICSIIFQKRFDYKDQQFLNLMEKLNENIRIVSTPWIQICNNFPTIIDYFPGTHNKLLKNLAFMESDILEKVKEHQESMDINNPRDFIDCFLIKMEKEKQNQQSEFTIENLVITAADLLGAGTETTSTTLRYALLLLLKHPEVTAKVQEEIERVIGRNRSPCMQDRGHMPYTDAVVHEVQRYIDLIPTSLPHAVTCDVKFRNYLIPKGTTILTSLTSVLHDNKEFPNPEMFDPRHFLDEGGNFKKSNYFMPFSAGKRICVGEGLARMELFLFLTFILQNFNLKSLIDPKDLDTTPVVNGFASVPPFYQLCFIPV

Cytochrome P450 3A4 [19] = biological target: T1, Cytochrome P450 3A4 (Homo sapiens, UniProt P08684); experiment: Inhibition of CYP3A4 (unknown origin) using midazolam substrate; assay type: ADME
T1 sequence (P08684 whole entry): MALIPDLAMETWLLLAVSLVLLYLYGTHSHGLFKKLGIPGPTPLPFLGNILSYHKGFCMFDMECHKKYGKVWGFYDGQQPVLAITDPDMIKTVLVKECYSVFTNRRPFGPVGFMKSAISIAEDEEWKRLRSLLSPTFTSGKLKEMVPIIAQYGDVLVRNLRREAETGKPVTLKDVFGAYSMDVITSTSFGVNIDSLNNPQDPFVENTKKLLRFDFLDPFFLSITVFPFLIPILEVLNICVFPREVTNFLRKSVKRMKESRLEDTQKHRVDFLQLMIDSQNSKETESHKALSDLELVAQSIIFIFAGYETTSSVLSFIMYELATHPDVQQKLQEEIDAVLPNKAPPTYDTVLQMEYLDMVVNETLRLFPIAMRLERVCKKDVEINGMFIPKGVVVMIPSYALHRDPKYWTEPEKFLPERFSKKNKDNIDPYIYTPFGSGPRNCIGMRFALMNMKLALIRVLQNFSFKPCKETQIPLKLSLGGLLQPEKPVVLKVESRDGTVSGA

Cytochrome P450 3A4 [20] = biological target: T1, Cytochrome P450 3A4; experiment: Inhibition of CYP3A4 (unknown origin) using testosterone substrate; assay type: ADME
Cytochrome P450 2D6 = Cytochrome P450 2D6 (Homo sapiens, UniProt P10635); experiment: Inhibition of CYP2D6 (unknown origin); assay type: ADME
Sequence of Cytochrome P450 2D6 (P10635 whole entry): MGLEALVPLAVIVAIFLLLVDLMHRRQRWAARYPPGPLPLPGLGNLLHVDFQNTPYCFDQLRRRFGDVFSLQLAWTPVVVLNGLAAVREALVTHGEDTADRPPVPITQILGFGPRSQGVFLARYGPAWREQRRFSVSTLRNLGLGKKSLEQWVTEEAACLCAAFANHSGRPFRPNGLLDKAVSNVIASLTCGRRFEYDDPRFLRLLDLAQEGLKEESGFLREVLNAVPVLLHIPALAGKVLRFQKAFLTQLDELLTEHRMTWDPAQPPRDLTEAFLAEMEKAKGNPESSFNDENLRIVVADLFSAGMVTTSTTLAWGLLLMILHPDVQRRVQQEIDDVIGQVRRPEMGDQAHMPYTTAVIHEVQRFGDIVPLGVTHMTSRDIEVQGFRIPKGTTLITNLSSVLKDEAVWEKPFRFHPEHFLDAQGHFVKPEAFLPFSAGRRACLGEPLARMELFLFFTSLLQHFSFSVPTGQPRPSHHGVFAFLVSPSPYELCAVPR

Cytochrome P450 1A2 = biological target: T2, Cytochrome P450 1A2 (Homo sapiens, UniProt P05177); experiment: Inhibition of CYP1A2 (unknown origin); assay type: ADME
T2 sequence (P05177 whole entry): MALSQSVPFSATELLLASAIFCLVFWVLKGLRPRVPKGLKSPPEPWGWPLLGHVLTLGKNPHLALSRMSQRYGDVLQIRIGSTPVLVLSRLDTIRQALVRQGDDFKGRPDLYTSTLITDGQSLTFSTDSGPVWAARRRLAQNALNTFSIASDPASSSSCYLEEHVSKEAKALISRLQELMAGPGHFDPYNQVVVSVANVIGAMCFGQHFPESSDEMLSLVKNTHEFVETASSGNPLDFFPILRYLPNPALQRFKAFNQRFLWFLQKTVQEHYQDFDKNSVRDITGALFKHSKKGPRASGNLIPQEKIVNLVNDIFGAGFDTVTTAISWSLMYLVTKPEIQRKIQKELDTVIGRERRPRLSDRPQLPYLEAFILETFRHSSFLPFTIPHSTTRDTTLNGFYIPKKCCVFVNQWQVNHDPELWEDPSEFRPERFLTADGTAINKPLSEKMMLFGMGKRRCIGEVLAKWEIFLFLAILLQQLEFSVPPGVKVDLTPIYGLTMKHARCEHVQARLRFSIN

[21] = Hepatic clearance in dog liver microsomes; assay type: ADME, Canis lupus familiaris; how it was run: as §1
[22] = Hepatic clearance in cynomolgus monkey liver microsomes; assay type: ADME, Macaca fascicularis; how it was run: as §1
[23] = Half life in rat at 1 mg/kg, iv or 5 mg/kg, po; assay type: ADME, organism-based; conditions: in vivo
[24] = Volume of distribution at steady state in rat at 1 mg/kg, iv or 5 mg/kg, po; assay type: ADME, organism-based; conditions: in vivo, read-out: Vdss
Plasma [25] = experiment: Stability in rat plasma at 5 mg/kg, po; assay type: ADME, organism-based; parameters: dose 5 mg/kg, route oral; conditions: in vivo
Plasma [26] = experiment: Drug metabolism rat plasma assessed as metabolite formation at 5 mg/kg, po; assay type: ADME, organism-based; parameters: dose 5 mg/kg, route oral; conditions: in vivo
[27] = biological target: Dual specificity mitogen-activated protein kinase kinase 1 (Homo sapiens, UniProt Q02750); experiment: Inhibition of MEK1 (unknown origin) by HTRF assay
Sequence of Dual specificity mitogen-activated protein kinase kinase 1 (Q02750 whole entry): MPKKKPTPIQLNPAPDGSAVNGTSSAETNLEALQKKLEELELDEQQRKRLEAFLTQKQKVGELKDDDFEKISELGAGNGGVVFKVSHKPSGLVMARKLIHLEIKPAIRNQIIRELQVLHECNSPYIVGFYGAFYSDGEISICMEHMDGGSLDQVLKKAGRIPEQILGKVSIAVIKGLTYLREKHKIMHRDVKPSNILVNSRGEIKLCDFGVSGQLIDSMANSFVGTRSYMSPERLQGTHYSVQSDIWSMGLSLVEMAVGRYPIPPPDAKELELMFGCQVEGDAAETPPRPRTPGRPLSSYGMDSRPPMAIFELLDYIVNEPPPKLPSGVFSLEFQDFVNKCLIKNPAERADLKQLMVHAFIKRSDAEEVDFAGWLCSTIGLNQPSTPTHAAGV

MDCK [28] = experiment: as §2; assay type: ADME, cell-based, Canis lupus familiaris; conditions: dog
MDCK [29] = experiment: as §3; assay type: ADME, cell-based, Canis lupus familiaris; conditions: dog
MDCK [30] = experiment: as §4; assay type: ADME, cell-based, Canis lupus familiaris; conditions: dog; how it was run: as §5
[31] = AUC in rat at 1 mg/kg, iv or 5 mg/kg, po; assay type: ADME, organism-based; conditions: plasma

Row | Structure (SMILES) | EC50 [1] [nM] | logD [2] | CLhep predicted [3] [mL/min/kg] | CLhep predicted [4] [mL/min/kg] | CLhep predicted [5] [mL/min/kg] | clearance [6] [mL/min/kg] | AUC/dose (Rattus norvegicus [7]) [µM·h] | bioavailability [8] [%] | IC50 [9] [µM] | solubility thermodynamic [11] [µg/mL] | CL free (Rattus norvegicus [12]) [mL/min/kg] | fraction unbound [16] | fraction unbound [17] | fraction unbound [18] | EC50 (A-375) [nM] | IC50 (Cytochrome P450 2C9) [µM] | IC50 (Cytochrome P450 2C19) [µM] | IC50 (Cytochrome P450 3A4 [19]) [µM] | IC50 (Cytochrome P450 3A4 [20]) [µM] | IC50 (Cytochrome P450 2D6) [µM] | also measured
1 | O=C(NOCCO)c1ncc2cncn2c1Nc1ccc(I)cc1F | 120 | 2.1 | 11 | 41 | 54 | 48 | 1.48 | 38 | 3.3 | 150 (≈ 328 µM) | 600 | 0.09 | 0.08 | 0.11 | 8 |  |  |  |  |  | pKa [10]: 2.03; Papp A→B [13]: 19.7 ×10⁻⁶ cm/s; Papp B→A [14]: 14 ×10⁻⁶ cm/s; efflux ratio [15]: 0.7
2 | O=C(NOCCO)c1ccc2cncn2c1Nc1ccc(I)cc1F [GDC-0623] | 51 | 2.1 | 14 | 38 | 64 | 13.2 | 20 | 100 | 4.4 | 41 (≈ 89.9 µM) | 1320 | 0.005 | 0.01 | 0.06 | 4 | > 10 | > 10 | > 10 | > 10 | > 10 | IC50 (Cytochrome P450 1A2): > 10 µM; CLhep predicted [21]: 12 mL/min/kg; CLhep predicted [22]: 30 mL/min/kg; half-life [23]: 102 min; Vd [24]: 0.5 L/kg; pKa [10]: 4.3; Papp A→B [13]: 6.2 ×10⁻⁶ cm/s; Papp B→A [14]: 16.5 ×10⁻⁶ cm/s; efflux ratio [15]: 2.6; Stability (Plasma [25]): 82%; Drug metabolism (Plasma [26]): metabolite_detected
3 | O=C(NOCCO)c1ccc2cnsc2c1Nc1ccc(I)cc1F | 44 | 3.1 |  |  |  |  |  |  |  |  |  |  |  |  |  | 1.3 | 1.8 | 9 | 9 | > 10 | IC50 (Cytochrome P450 1A2): > 10 µM
4 | O=C(NOCCO)c1cc(F)c2cncn2c1Nc1ccc(I)cc1F | 140 |  |  |  |  | 3.3 | 41 |  |  |  | 55 |  | 0.03 |  |  | 1.2 |  |  |  |  | half-life [23]: 216 min
5 | O=C(NOCCO)c1oc2ccncc2c1Nc1ccc(I)cc1F | 120 | 3.1 |  |  |  |  |  |  |  |  |  |  |  |  | 25 | > 10 | > 10 | > 10 | > 10 | > 10 | IC50 [27]: 12 nM; IC50 (Cytochrome P450 1A2): > 10 µM
6 | C[C@H](O)CONC(=O)c1ncc2cncn2c1Nc1ccc(I)cc1F | 52 |  | 10 | 44 | 56 | 44 | 0.61 | 15 |  | 48 (≈ 102 µM) | 800 | 0.1 | 0.055 | 0.09 | 5 |  |  |  |  |  | 
7 | C[C@H](CO)CONC(=O)c1ncc2cncn2c1Nc1ccc(I)cc1F | 107 |  | 8 | 19 | 29 | 12 | 9.2 | 65 | 14 | 12 (≈ 24.7 µM) | 92 | 0.14 | 0.13 | 0.13 | 7 |  |  |  |  |  | permeability (MDCK [28]): 7.9 ×10⁻⁶ cm/s; permeability (MDCK [29]): 8.7 ×10⁻⁶ cm/s; Ratio (MDCK [30]): 1.3
8 | O=C(NOCCO)c1ccn2cncc2c1Nc1ccc(I)cc1F | 35 | 2.1 | 15 | 40 | 75 | 14 | 37 | 37 | 2.1 | 110 (≈ 241 µM) | 636 | 0.015 | 0.022 | 0.049 | 2 | 7.3 | 16 | > 10 | > 10 | > 10 | IC50 (Cytochrome P450 1A2): > 10 µM; CLhep predicted [21]: 23 mL/min/kg; CLhep predicted [22]: 38 mL/min/kg; half-life [23]: 54 min; Vd [24]: 0.46 L/kg; AUC [31]: 6 µM·h; Papp A→B [13]: 20.4 ×10⁻⁶ cm/s; Papp B→A [14]: 14 ×10⁻⁶ cm/s; efflux ratio [15]: 0.7
